proCasp7 act = procaspase-7 activators, primary screen, counter-screen for procaspase-3 activator project, biochemical, absorbance, HTS, human; AID 463210, 2010; recombinant procaspase-7, Ac-DEVD-pNA absorbance 405 nm; D23A/D198A/D206A triple mutant, cannot self-cleave; scale: DMSO 0, 5 µM enzyme 100; Caspase-7 (Homo sapiens), P55210; activation, % at 8.5 µM; hit rate 0.093% among 330,000;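 active = percent activation above the screen-wide mean plus 3 SD, cut at about 25% in these data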
Target sequence (P55210 whole entry D23A/D198A/D206A): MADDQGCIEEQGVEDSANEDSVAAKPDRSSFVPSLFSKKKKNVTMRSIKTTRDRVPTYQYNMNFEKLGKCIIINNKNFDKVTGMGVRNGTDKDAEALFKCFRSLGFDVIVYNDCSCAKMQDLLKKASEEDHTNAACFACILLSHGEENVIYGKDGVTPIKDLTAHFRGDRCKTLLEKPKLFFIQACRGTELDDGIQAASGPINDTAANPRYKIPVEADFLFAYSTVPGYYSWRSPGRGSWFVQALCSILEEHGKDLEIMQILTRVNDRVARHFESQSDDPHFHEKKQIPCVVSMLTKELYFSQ
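signal = Epi-absorbance of released pNA at 405 nm, two timepoints | assay system = Uncleavable procaspase-7 mutant enzyme | reagent = Ac-DEVD-pNA substrate, 400 µM as added | times = 1 h enzyme–compound preincubation and 2 h substrate reaction, both 25 °C | benchmarks = low DMSO alone, high DMSO plus 5 µM PC-7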
AHR act = AHR activators, primary screen, cell-based, luminescence, luciferase reporter, human; activation, % at 5 µM; Aryl hydrocarbon receptor (Homo sapiens), P35869; AHR-responsive luciferase reporter cells; hit rate 2.5% among 320,000; AID 2796, 2010; in the data active = activation above about 47%;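 also: 0% = vehicle wells and 100% = reference agonist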
PolyA inh = polyadenylation inhibitors in yeast reporter cells, primary screen, luminescence, S. cerevisiae; hit rate 0.02% among 300,000; S. cerevisiae SKY197-pL101 polyadenylation reporter, beta-gal luminescence; efflux-impaired pdr1/pdr3 knockout yeast; score 100 = 6 SD above DMSO; activity score, % at 12 µM;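 active = lowest replicate activity score at least 50, where 100 means six control SD above control mean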;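 also: yeast exposed to compound for 9 h at 30 °C; higher score means more reporter readthrough which indicates perturbed polyadenylation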
procasp3 activ = activators of human procaspase-3 D3A mutant, primary screen, biochemical, absorbance, PC-3 D3A mutant, single concentration; activation, % at 8.5 µM; recombinant procaspase-3 D3A, Ac-DEVD-pNA absorbance 405 nm; AID 463141, 2010; hit rate 0.11% among 330,000; Caspase-3 (Homo sapiens), P42574;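 active = activation above the mean of all tested compounds plus 3 SD, cut at about 21% in these data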;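 also: 0% = DMSO alone and 100% = DMSO wells spiked with extra 5 µM PC-3 D3A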
Target sequence (P42574 whole entry D9A/D28A/D175A): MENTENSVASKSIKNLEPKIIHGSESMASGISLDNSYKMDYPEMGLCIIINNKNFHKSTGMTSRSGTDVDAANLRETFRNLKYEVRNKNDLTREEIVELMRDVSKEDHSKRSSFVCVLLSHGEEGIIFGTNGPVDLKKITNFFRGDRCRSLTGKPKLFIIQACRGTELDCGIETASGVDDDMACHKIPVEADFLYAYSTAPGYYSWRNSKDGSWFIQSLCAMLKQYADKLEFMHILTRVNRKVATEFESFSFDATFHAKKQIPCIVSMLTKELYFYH
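System: Procaspase-3 D3A mutant. Medium: Zinc-free 300 mM NaCl, 50 mM HEPES, 0.01% Triton X-100. Schedule: 1 h preincubation plus 2 h reaction at 25 °C. Measured by: 405 nm absorbance of p-nitroaniline, reads at 0 and 120 min. Read-out: percent activation relative to control range.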
* marks the source's active call; other numbers are inactive results; / = no result shown. Most compounds without a hit are left out; they make up all but 2.6% or so of the library.

SMILES | proCasp7 act | AHR act | PolyA inh | procasp3 activ
O=C(Cn1sc2ccccc2c1=O)N1CCN(C(=O)c2ccco2)CC1 | 11 | 12 | -1 | -1
COc1ccc(/C=N/NC(=O)c2ccc(NC(C)=O)cc2)cc1COc1ccc(F)cc1F | 13 | 18 | -16 | 2
O=C(CNc1ccc2c(c1)OCO2)N/N=C\c1ccccc1Cl | -30 | 81* | 9 | -25
Nc1cc(-c2nc3ncccc3o2)ccc1Cl | 6 | 59* | 6 | -9
Cc1cccc(OCC(=O)N/N=C/c2cn[nH]c2-c2ccc(Cl)c(Cl)c2)c1 | 5 | 47* | 2 | 4
CCn1nc(C)c(CNC(=O)C2CCC(=O)N(CCc3ccc(Cl)cc3)C2)c1C (stereo not drawn) | -7 | -1 | -7 | 0
COc1ccccc1-c1nnc(NC(=O)OCC(C)C)s1 | 7 | 64* | -28 | -3
O=C(COc1ccc(Cl)cc1Br)Nc1nnc(C2CC2)s1 | 1 | -2 | / | 4
Cc1nn(-c2ccc(Br)cc2)c(=O)c2ccccc12 | -2 | 57* | -21 | -3
Nc1cc(=O)[nH]c(SCC(=O)Nc2ccc(N3CCOCC3)cc2)n1 | -6 | -1 | / | 2
CC(C)[C@H](NC(=O)C1CC(=O)N(c2ccc3c(c2)OCCO3)C1)C(=O)NC1CCCC1 (stereo partly drawn) | 13 | 0 | 0 | -1
O=C(N/N=C/c1cccs1)c1c[nH]c2ccccc12 | 10 | 154* | 8 | 2
CCCSc1nc2c(cnn2-c2ccccc2)c(=O)[nH]1 | 5 | 44 | 18 | 1
CC12CCC(=O)N1C(C(=O)Nc1nc3ccc(S(C)(=O)=O)cc3s1)CS2 (stereo not drawn) | 2 | 2 | 5 | -8
Brc1cc(-c2ccccc2)nc(-c2ccccc2)n1 | 7 | 20 | -12 | 0
O=[N+]([O-])c1cccc(C(=Nc2ccc(Cl)cc2)NO)c1 | 3 | 67* | 0 | 5
COc1ccc(/C(C)=N/NC(=S)NCc2ccco2)cc1 | -4 | 63* | 1 | 1
Cc1cc(O)c(-c2cc(O)c(C)cc2O)cc1O | -31 | 52* | 0 | -16
CCOC(=O)N1CCN(C(=O)CSCC(=O)Nc2nc(-c3ccc(C)cc3)cs2)CC1 | -6 | 5 | -11 | 3
CCOc1ccc(Br)cc1C(=O)N/N=C/c1cccnc1 | 4 | 67* | 3 | -3
COc1cc(NC(=O)c2ccccc2-c2ccccc2)cc(OC)c1 | 6 | 48* | -14 | -4
CNc1ccccc1C(=O)OCC(=O)N(CCOC)c1c(N)n(CC(C)C)c(=O)[nH]c1=O | 4 | -2 | -11 | 12
Cc1ccn(CCC(=O)N2CCc3ccccc32)n1 | -1 | 13 | 4 | 4
Cc1[nH]c2ccccc2c1/C=N/NC(=O)c1cccs1 | 4 | 74* | -1 | 8
Cn1c(-c2ccccc2F)cc2onc(-c3ccccc3)c2c1=O | 1 | -9 | / | 3
SMILES | proCasp7 act | AHR act | PolyA inh | procasp3 activ
O=C(Nc1ccc(Cl)cc1)Nc1cccnc1 | 3 | 10 | -1 | -1
CCC(C)Sc1nc2c(cnn2-c2ccccc2)c(=O)[nH]1 (stereo not drawn) | 4 | 66* | 7 | 0
Cc1ccnc(NS(=O)(=O)c2cc(-c3cc(C)no3)ccc2C(C)C)c1 | 3 | 3 | 14 | -5
COc1ccccc1C(=O)Nc1cc(Cl)ccc1-n1cncn1 | 6 | 49* | 11 | -7
CC(C)(C)OC(=O)C[C@H]1C/C=C\C[C@@H](CC(=O)N[C@@H](CO)Cc2ccccc2)C(=O)NC[C@H](c2ccccc2)OC1=O | 3 | -2 | / | 3
CCN(CC(=O)NCc1cccs1)C(=O)/C=C/c1cc(Br)ccc1OC(F)F | 4 | 2 | / | -3
O=C(C[C@@H]1C/C=C/CC[C@H](Cc2ccc(F)cc2)C(=O)OCCNC1=O)N[C@H](CO)Cc1ccccc1 | 6 | 0 | / | 4
O=C(NCCc1ccccc1)C(c1cccs1)N(C(=O)c1csnn1)C1CC1 (stereo not drawn) | 11 | 58* | 29 | -3
CC(C)OC(=O)c1cccnc1SCc1cc(=O)n2ccccc2n1 | -8 | 55* | -9 | 2
N=c1c(S(=O)(=O)c2ccc(Br)cc2)cc2c(=O)n3ccccc3nc2n1C1CCCC1 | 6 | 2 | -4 | -9
CCCSc1ccc(C(=O)Nc2ccc(Cl)cc2)cn1 | 0 | 60* | 10 | -7
COc1ccccc1Oc1ccc(-c2cnc3ccccc3n2)cc1[N+](=O)[O-] | -3 | 55* | 10 | 0
Cc1sc(NC(=O)Nc2ccccc2)c(C(N)=O)c1C | -22 | 53* | -8 | -12
O=C(COc1ccccc1[N+](=O)[O-])Nc1cccnc1 | -2 | -5 | -20 | -7
O=C(CCNC(=O)c1ccccc1Cl)NNC(=O)c1ccccc1O | 0 | 68* | 17 | -1
CCCCCCC(=O)Nc1nc(C)c(-c2csc(Nc3cc(OC)ccc3OC)n2)s1 | 10 | 67* | -18 | 0
CCSc1ncc(/C=N/Nc2ccc(F)cc2)n1C | 3 | 77* | -23 | 2
COC(=O)Nc1nnc(-c2ccccc2Cl)s1 | 2 | 55* | -6 | -3
O=C(NC1CC2CCC1C2)c1ccco1 (stereo not drawn) | 4 | -1 | 13 | 9
O=C(CN1CCCc2ccccc21)N/N=C/c1ccc(F)cc1F | -1 | 8 | 3 | 1
C#CCOc1nc(Nc2cccc([N+](=O)[O-])c2)nc(OCC#C)n1 | 5 | 52* | -12 | -6
COC(=O)c1ccc(NC(=O)c2ccc3nccnc3c2)cc1 | 2 | -5 | 3 | 3
Cn1c2ccccc2c2cc(C(=O)NNC(=O)CCl)sc21 | -15 | 62* | 9 | -9
Oc1ccc(/C=N/NC(=S)Nc2cccnc2)c(O)c1 | -13 | 60* | -3 | -19
COc1cc(C2C(C#N)=C(C)NC3=C2C(=O)c2ccccc23)cc(OC)c1OC (stereo not drawn) | 8 | 113* | / | -6
SMILES | proCasp7 act | AHR act | PolyA inh | procasp3 activ
NC(=O)c1oc2ccccc2c1NC(=O)C1CCCCC1 | 4 | 5 | -18 | 4
CCSc1nnc(NC(=O)CCn2c(=O)oc3ccccc32)s1 | 2 | 30 | -5 | 6
COc1ccc(OCc2cc(C(=O)N3CCCC(O)C3)no2)c2ccccc12 (stereo not drawn) | -2 | 52* | -1 | 0
Fc1ccc(NC(=S)Nc2cccc3ccccc23)cc1F | -23 | 74* | 5 | -10
Cc1ccc([C@@H]2CC=C(C(=O)O)[C@H](c3ccccc3F)N2S(=O)(=O)c2ccccc2C)cc1 | 9 | 1 | / | -9
Cn1c(=NC(=O)C2CCCCC2)sc2cc([N+](=O)[O-])ccc21 | 2 | 2 | -31 | 4
CCOC(=O)N1CCN(C(=O)C(=O)NN)CC1 | 5 | -2 | 0 | 1
O=C1Cc2ccccc2C(=O)N1CCc1ccccc1 | 15 | 73* | -16 | 0
COC(=O)c1c(-c2ccccc2)noc1-c1ccccc1 | 9 | 53* | -35 | 5
Cc1cc2cc(C)c3nnc(SCc4ccccn4)n3c2cc1C | -4 | 73* | -4 | 3
